Statin myotox sup = suppression of simvastatin myotoxicity; C2C12 myotubes + simvastatin, ATP luminescence, 48 h; scaled: DMSO 0, geranylgeraniol control 100; rescue of ATP level, % at 7.49 µM; 330,000 compounds, 0.78% hits; AID 602340;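 active means mean ATP rescue above about 67%, or every replicate alone reaching that limit, limit read from the data, passing the limit was not always enough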;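 further: myotubes were challenged with 10 µM simvastatin during compound exposure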
FN deposition inh = fibronectin deposition inhibition | AH1F fibroblasts, Alexa488-fibronectin deposition fluorescence, overnight | inhibition, % at 12.6 µM | 350,000 compounds, 0.086% hits | AID 743247;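 active means mean inhibition across replicates of 30% or more, regardless of how many single replicates reach that level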;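 further: positive control wells lacked labelled fibronectin entirely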
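material = AH1F fibroblast monolayer depositing Alexa488-labelled fibronectin into matrix | amount = 10000 AH1F cells/well | buffer or medium = DMEM plus 2% serum, read in PBS | incubation = 1 h cell adhesion before compound, then overnight fibronectin incubation | detection = fluorescence at 485 nm excitation, 525 nm emission | evaluation = percent inhibition as loss of matrix-bound fibronectin fluorescence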
Ecoli rRNA inh = inhibitors of bacterial rRNA selective over humanized ribosomes; 350,000 compounds, 1.6% hits; AID 720706; E. coli WT GFP vs humanized-ribosome RFP mutants, fluorescence, 24 h; active compounds read low; DMSO median 0, no signal -100; GFP signal change (wild-type ribosome), % (test concentration not listed);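 active means significant combined selectivity score with lowered wild-type GFP, culture density cut under 30%, mutant RFP and density less affected; inactive means any of these conditions unmet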
E-selectin induc = induces E-selectin expression in human endothelial cells | P16581 | HUVEC E-selectin immunofluorescence imaging; normalized: neutral wells 0, TNF-alpha wells 100 | activation, % at 7.58 µM | 260,000 compounds, 0.37% hits | AID 686992;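 active means mean E-selectin-positive cell signal at least 10% of the positive control, reached in at least 60% of replicates, without over 20% cell loss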
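Test system – human umbilical vein endothelial cells (HUVEC), E-selectin induction · Input – 3,000 HUVEC seeded per well · Buffer or medium – EGM-2, gelatin · Compound dosing – single-point compound dose · Detection – immunofluorescence imaging · Measure – percent E-selectin-positive cells · Controls – TNF-alpha high, DMSO low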
FGF22 binding = shifts melting point of recombinant human FGF22; recombinant FGF22 thermal shift, SYPRO orange fluorescence; percent of sucrose octasulfate shift, DMSO zero; Q9HCT0; 340,000 compounds, 1.5% hits; activity (Tm shift, normalised), % at 9.99 µM;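 active means mean Tm shift, scaled 0 neutral to 100 positive control, at about 1.3% or above, every replicate too, limit read from the data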
Target sequence (Q9HCT0 whole entry, looked up): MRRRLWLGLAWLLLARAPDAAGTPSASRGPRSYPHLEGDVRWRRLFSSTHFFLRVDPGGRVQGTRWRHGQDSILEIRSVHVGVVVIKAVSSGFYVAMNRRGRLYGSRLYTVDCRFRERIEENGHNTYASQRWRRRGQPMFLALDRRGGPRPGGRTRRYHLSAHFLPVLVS
SIRT5 inh = inhibitors of human sirtuin-5 desuccinylase; Q9NXA8; Purified SirT5, succinyl-peptide AMC, trypsin-coupled fluorescence; inhibition, % at 15 µM; 330,000 compounds, 1.1% hits; AID 652115; in the data active means inhibition above about 15%
Target sequence (Q9NXA8 whole entry, looked up): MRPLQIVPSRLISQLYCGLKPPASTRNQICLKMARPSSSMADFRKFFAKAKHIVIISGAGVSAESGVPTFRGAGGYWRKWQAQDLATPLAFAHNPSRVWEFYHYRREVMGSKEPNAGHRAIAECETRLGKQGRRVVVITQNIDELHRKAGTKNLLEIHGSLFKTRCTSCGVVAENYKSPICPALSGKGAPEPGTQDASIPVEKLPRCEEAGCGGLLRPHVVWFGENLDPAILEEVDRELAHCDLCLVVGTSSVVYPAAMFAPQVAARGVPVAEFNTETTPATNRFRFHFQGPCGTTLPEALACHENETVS
Active calls of the source: *; ? = inconclusive; . = no result shown; ! = not confirmed by another sample. Rows were chosen to be rich in hits. Some 4% of all compounds tested hit in one or more screens of this group.

SMILES	Statin myotox sup	FN deposition inh	Ecoli rRNA inh	E-selectin induc	FGF22 binding	SIRT5 inh
C/C=C/c1cnc2c(c1)C(=O)N([C@H](C)CO)C[C@H](C)[C@H](CN(C)S(=O)(=O)c1cn(C)cn1)O2	9	.	3	0	0	-2
COc1ccc(OC)c(S(=O)(=O)Oc2ccc(N)c3ccccc23)c1	-1	5	-18	.	0	15*
Brc1ccccc1C1Cc2nnccc2CN1 (centres undefined)	.	-7	-36*	0	0	-3
COc1ccc(S(=O)(=O)Nc2ccc3c(c2)CC(=O)N([C@H](C)CO)C[C@H](C)[C@@H](CN(C)Cc2ccc(C(F)(F)F)cc2)O3)cc1	?	.	.	.	-1	26*
COc1ccccc1NC(=S)NC1CCCC1	.	0	13	0	0	.
COc1cccc(S(=O)(=O)Nc2ccc3c(c2)[C@@H]2C[C@H](CC(=O)NCC(F)(F)F)O[C@H](CO)[C@@H]2O3)c1	1	-11	-5	0	0	-2
O=C(O)Cc1c[nH]c2cccc(O)c12	-9	.	10	.	0	33*
C[C@H](CO)N1C[C@H](C)[C@@H](CN(C)C(=O)C2CCCCC2)Oc2ncc(C#CC3CCCCC3)cc2C1=O	.	-6	3	.	.	.
COc1ccc(NC(=O)N(C)C[C@@H]2Oc3ccc(NC(=O)Cc4ccccc4)cc3CC(=O)N([C@@H](C)CO)C[C@@H]2C)cc1	10	.	-1	-6	.	-7
COC(=O)[C@@H]1[C@@H](CO)[C@@H]2Cn3c(ccc(-c4ccccc4)c3=O)[C@@H]2N1CCc1ccccc1	19	.	-10	0	0	-3
CN(C)CC#Cc1ccc([C@H]2[C@@H](CO)N3CCCCN(S(=O)(=O)c4ccccc4F)C[C@@H]23)cc1	.	.	-8	.	.	.
CN1c2ccc(C#Cc3cccnc3)cc2[C@H]2[C@H](CCN2C(=O)C2CCOCC2)[C@@H]1CO	-8	7	2	0	0	0
N#C/C(=C1\CCCN1)c1ccc2ccccc2n1	77*	.	.	.	.	.
CC(=O)N1CCN(c2cc(N3CCCC3)c(F)cc2[N+](=O)[O-])CC1	-4	6	-19*	2	0	5
O=C1CN(Cc2ccccc2)C[C@@H]2[C@H](c3ccc(-c4cccnc4)cc3)[C@@H](CO)N12	.	.	-2	0	.	1
CNC[C@@H]1Oc2ccc(NC(=O)CCN3CCOCC3)cc2C(=O)N([C@H](C)CO)C[C@@H]1C	-19	-2	6	0	0	-2
O=S1(=O)CC(N2CCN(Cc3ccccc3F)CC2)CN1Cc1cn(Cc2ccc(Cl)cc2)nn1 (centres undefined)	.	10	-19*	3	0	1
CC(C)C[C@@H]1COCc2cn(nn2)CC[C@@H](Cc2ccccc2)C(=O)N1	.	-13	0	0	0	-3
C[C@@H]1CN([C@H](C)CO)C(=O)c2cccc(NC(=O)Nc3ccc(F)cc3)c2O[C@H]1CN(C)C(=O)NC1CCCCC1	0	.	-3	66*	0	2
CCC(=O)c1cn(CC(=O)NCC2CCCO2)c2ccccc12 (centres undefined)	.	-1	.	.	.	.
Cc1ccc(CSCC(=O)Nc2ccc3c(c2)OCO3)cc1	103*	-2	-30*	.	.	-2
Nc1[nH]ncc1-c1ccc(F)cc1	2	3	5	.	0	-4
C[C@@H]1CN([C@@H](C)CO)C(=O)Cc2cc(NS(=O)(=O)c3ccccc3)ccc2O[C@H]1CN(C)Cc1ccccc1	7	.	0	0	0	4
C[C@H](CO)N1C[C@H](C)[C@H](CN(C)Cc2ccccc2)Oc2ncc(C#CCN(C)C)cc2C1=O	-1	5	5	0	0	19*!
CC(=O)Nc1ccc(C=NNc2ccc(S(=O)(=O)Nc3ccccc3C(=O)O)cc2[N+](=O)[O-])cc1	1	4	.	.	.	17*
SMILES	Statin myotox sup	FN deposition inh	Ecoli rRNA inh	E-selectin induc	FGF22 binding	SIRT5 inh
Cc1ccc(S(=O)(=O)Nc2cc(S(=O)(=O)N3CCCCC3)ccc2N2CCOCC2)cc1	.	1	10	32*	0	-2
Cc1c(NS(=O)(=O)c2cccc(C(=O)NCc3ccccc3Cl)c2)c(=O)n(-c2ccccc2)n1C	10	-5	-8	2	0	16*
O=C(N[C@@H]1CC[C@H](CCNS(=O)(=O)c2ccc(Cl)cc2)O[C@@H]1CO)c1cccnc1	-3	.	4	-2	0	2
COc1ccc(NC(=O)N(C)C[C@H]2Oc3cc(-c4ccc(C)cc4)ccc3S(=O)(=O)N([C@H](C)CO)C[C@H]2C)cc1	17	.	-1	0	1.7*	-2
COCCNC(=S)N(CCc1c(C)[nH]c2ccc(Cl)cc12)Cc1cccs1	-21	20	-22*	5	0	1
COc1ccc(NC(=O)N(C)C[C@@H]2Oc3ccc(NC(=O)CCN4CCOCC4)cc3C(=O)N([C@H](C)CO)C[C@H]2C)cc1	0	-13	0	0	0	-2
S=C(NCC1CCCO1)NC1CCCCC1 (centres undefined)	.	3	12	.	43*	-2
COc1ccc(NC(=O)Nc2cccc3c2O[C@@H](CN(C)Cc2ccc(Oc4ccccc4)cc2)[C@@H](C)CN([C@H](C)CO)C3=O)cc1	?	.	0	.	-1	-1
O=C(Nc1ccc(Cl)cc1)Nc1cnccn1	.	-4	.	.	.	.
COc1cccc(Cl)c1NC(=O)N1CCN(c2ccnc3cc(Cl)ccc23)CC1	.	-4	-32*	0	1	-2
Cc1cccc(Oc2nc3c(c(=O)n(C)c(=O)n3C)n2C)c1	3	.	-2	0	0	-3
CCN(CC)CCN(C(=O)c1ccccc1OC)c1nc2ccc(F)cc2s1	.	6	-22*	0	0	-2
O=C(Cc1cccc(NC(=O)C2CCN(C(=O)CCc3ccccc3)CC2)c1)Nc1cccc(C(=O)N2CCCCC2)c1	2	4	-7	0	0	1
CCC(CC)NCC(O)COc1ccc(Br)cc1 (centres undefined)	.	-9	6	3	0	0
CNC[C@H]1Oc2c(NC(=O)c3cc(C)nn3C)cccc2C(=O)N([C@@H](C)CO)C[C@H]1C	4	.	10	.	0	-6
COc1ccc(S(=O)(=O)Nc2ccc3c(c2)C(=O)N([C@@H](C)CO)C[C@H](C)[C@H](CN(C)S(=O)(=O)c2ccc(F)cc2)OCCCC[C@H](C)O3)cc1	174*	.	0	0	0	10

Screening results (PubChem BioAssay)
